Experimental data: ChEMBL document CHEMBL1140994, “Ranking the selectivity of PubChem screening hits by activity-based protein profiling: MMP13 as a case study” (Bioorg Med Chem, 2009)
Calls of active or inactive are those of the source. No cut-off for these calls is given here.

Columns and labels:
[1] = biological target: Angiotensin-converting enzyme 2 (Homo sapiens) (UniProt Q9BYF1); test: Inhibition of human recombinant ACE2 at 200 uM by HxBPyne probe-based competitive activity based protein profiling assay in presence of 200 uM HxBpane competitor
Outline: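 Metalloprotease at 1.6 μM final in PBS, without liver proteome. HxBPyne probe cocktail 20 μM final, with inhibitor 200 μM or DMSO. Preincubated 30 min on ice, then irradiated 365 nm for 1 h on ice. Rhodamine-azide click chemistry, then SDS-PAGE and in-gel fluorescence scanning. Integrated band intensity expressed as % of DMSO control.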

[2] = biological target: Matrilysin (Homo sapiens) (UniProt P09237); test: Inhibition of human recombinant MMP7 at 200 uM by HxBPyne probe-based competitive activity based protein profiling assay in presence of 5 uM HxBpane competitor
Outline: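 Recombinant enzyme at 0.5 μM final in mouse liver soluble proteome (1 mg protein/mL in PBS). HxBPyne probe cocktail 0.5 μM total final, with inhibitor 200 μM or DMSO. Preincubated 30 min on ice, then UV 365 nm for 1 h on ice. Rhodamine-azide click chemistry, 1 h RT in dark. SDS-PAGE with in-gel fluorescence; band intensity given as % of DMSO control.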

Sequence of Matrilysin (Homo sapiens) (P09237 whole entry): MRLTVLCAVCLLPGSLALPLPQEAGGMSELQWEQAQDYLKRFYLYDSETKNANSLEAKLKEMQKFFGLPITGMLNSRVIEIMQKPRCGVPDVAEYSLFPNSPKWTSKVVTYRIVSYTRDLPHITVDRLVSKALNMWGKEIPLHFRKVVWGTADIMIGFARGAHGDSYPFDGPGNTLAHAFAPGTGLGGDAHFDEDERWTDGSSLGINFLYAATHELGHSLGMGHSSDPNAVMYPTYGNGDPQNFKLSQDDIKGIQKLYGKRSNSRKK
Sequence of Angiotensin-converting enzyme 2 (Homo sapiens) (Q9BYF1 18-805 limits assumed): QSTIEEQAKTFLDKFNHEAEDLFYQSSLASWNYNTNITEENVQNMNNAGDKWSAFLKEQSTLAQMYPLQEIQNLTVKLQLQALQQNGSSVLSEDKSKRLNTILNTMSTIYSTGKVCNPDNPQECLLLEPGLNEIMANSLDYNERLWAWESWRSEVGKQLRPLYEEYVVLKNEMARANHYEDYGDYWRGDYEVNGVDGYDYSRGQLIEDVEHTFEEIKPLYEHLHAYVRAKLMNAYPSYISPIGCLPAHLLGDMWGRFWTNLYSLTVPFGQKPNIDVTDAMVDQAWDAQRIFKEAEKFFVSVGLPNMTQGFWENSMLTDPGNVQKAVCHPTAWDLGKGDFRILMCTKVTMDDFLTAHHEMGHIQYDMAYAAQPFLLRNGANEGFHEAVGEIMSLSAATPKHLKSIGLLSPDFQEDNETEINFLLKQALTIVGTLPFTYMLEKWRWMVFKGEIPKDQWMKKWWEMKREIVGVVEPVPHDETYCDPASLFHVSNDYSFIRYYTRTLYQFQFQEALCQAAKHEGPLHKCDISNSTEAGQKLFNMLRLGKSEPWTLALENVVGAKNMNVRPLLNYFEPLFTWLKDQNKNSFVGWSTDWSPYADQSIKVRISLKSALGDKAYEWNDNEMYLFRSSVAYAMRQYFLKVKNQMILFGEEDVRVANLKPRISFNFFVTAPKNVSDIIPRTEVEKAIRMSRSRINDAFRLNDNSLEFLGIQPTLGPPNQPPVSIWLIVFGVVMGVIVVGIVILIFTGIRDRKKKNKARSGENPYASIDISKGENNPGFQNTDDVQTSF

| Activity [1] | Activity [2] | SMILES |
| --- | --- | --- |
| inactive | inactive | COc1ccc(CSc2nc(C)cc(O)n2)cc1 |
| inactive | inactive | Oc1nc(SCc2ccc(Cl)cc2)nc2c1CCC2 |
